Assay [1] addresses T1, rat α1β2γ2L type GABAA receptors expressed in Xenopus laevis oocytes (Rattus norvegicus, UniProt P62813+P63138). In kind it is cell-based. Particulars: 2 µM GABA; for Potentiation, steroids 1 and 6a directly compared on the same oocyte (Figure 4): 1 and 10 µM compound, 6 to 7 oocytes; for oocyte electrophysiology, ratio of currents in presence/absence of compound: ± SEM, N ≥ 4. The gist of the method:
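Rat α1β2γ2L GABAA receptors expressed in Xenopus oocytes with whole-cell recording. Currents with test compound plus 2 µM GABA were expressed as a ratio to 2 µM GABA alone, with at least four oocytes per compound. Direct gating used 10 µM compound without GABA, given as a ratio to the 2 µM GABA current. In the within-oocyte comparison, 1 or 10 µM compound was co-applied with 2 µM GABA and averaged over 6–7 oocytes.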

For the next assay, the system named is BALB/C mice. The assay is described as follows: Anesthesia. In kind it is in vivo, mouse. Particulars: tail vein injection.
The test system of assay [2] is tadpole. The assay is described as follows: Tadpole loss of righting reflex. In kind it is in vivo. Particulars: read-out: Tadpole LRR EC50; ± SEM, N = 10 or more animals at each of five or more concentrations.
Assay [3] relates to tadpole. Put plainly: Tadpole loss of swimming reflex. In kind it is in vivo. The settings on record: ± SEM, None = all animals had a swimming response at 10 µM of the test compound.
For assay [4], the system named is tadpole. Particulars: read-out: Tadpole LRR EC50; ± SEM; cited from earlier work.
The test system of assay [5] is tadpole. The settings on record: read-out: Tadpole LSR EC50; ± SEM; None = all animals had a swimming response at 10 µM of the test compound; cited from earlier work.
Assay [6] concerns the target picrotoxin binding site on GABAA receptors. The settings on record: read-out: IC50, inhibition of [35S]-TBPS binding; ± SEM; cited from earlier work.
Assay [7] deals with T1, rat α1β2γ2L type GABAA receptors expressed in Xenopus laevis oocytes. The settings on record: 2 µM GABA, ± SEM, cited from earlier work.

Where two headings read alike, the source gives them in different places.

As for `C[C@]12CC[C@@H](O)C[C@@H]1CC[C@@H]1[C@@H]2C(=O)C[C@]2(C)/C(=C\C#N)CC[C@@H]12` [Compound 6a, [3α,5α,17(20)Z]-3-Hydroxy-11-oxopregn-17(20)-ene-21-nitrile], the “Potentiation, steroids 1 and 6a directly compared on the same oocyte (Figure 4)” value in assay [1] is on record as “potentiate to the same level”. The “Time to loss of movement and righting reflex (onset)” value with BALB/C mice (mice, 8 mg/kg) fell in the range of 10 to 25 s. The “Onset of loss of righting reflex” value in the assay on BALB/C mice (mice, 16 mg/kg) is listed as “immediate loss of righting reflex”.

Consider `C[C@]12CC[C@@H](O)C[C@@H]1CC[C@@H]1[C@@H]2C(=O)C[C@]2(C)C(C=O)=CC[C@@H]12` [Compound 5a, (3α,5α)-3-Hydroxy-11-oxoandrost-16-ene-17-carboxaldehyde], for which the EC50 with tadpole [2] is ~3 µM. Besides, the “Tadpole LSR EC50” value with tadpole [3] is “None”.

Take `CC(=O)[C@H]1CC[C@H]2[C@@H]3CC[C@H]4C[C@H](O)CC[C@]4(C)[C@H]3C(=O)C[C@]12C` [Compound 1, (3α,5α)-3-hydroxypregnane-11,20-dione]: the “Potentiation, steroids 1 and 6a directly compared on the same oocyte (Figure 4)” value in assay [1] is listed as “potentiate to the same level”. The “Anesthetic effect in mice” value in the assay with BALB/C mice (8 mg/kg, 22.5% 2-hydroxypropyl-β-cyclodextrin) is recorded as “very brief anesthesia”. Also, in the assay with BALB/C mice (mice, 16 mg/kg), the “Onset of loss of righting reflex” value is given as “immediate loss of righting reflex”; the “Recovery period from initial return of leg movement to righting and walking” value was 1 to 2 min. Besides, the EC50 in the assay with tadpole [4] is 1.12 ± 0.14 µM. The EC50 in the assay on tadpole [5] is 5.48 ± 0.11 µM.

Consider `CC(=O)C1=CC[C@H]2[C@@H]3CC[C@H]4C[C@H](O)CC[C@]4(C)[C@H]3C(=O)C[C@]12C` [Compound 2, (3α,5α)-3-hydroxypregn-16-ene-11,20-dione], for which the IC50 in assay [6] was 2.22 µM. For the same compound, the “oocyte electrophysiology, ratio of currents in presence/absence of compound” value is 0.94 ± 0.04 in assay [7] (0.1 µM compound), 0.97 ± 0.05 in assay [7] (1 µM compound) and 1.87 ± 0.14 in assay [7] (10 µM compound). Further, the EC50 in the assay on tadpole [4] was > 10 µM.

Take `C[C@]12CC[C@@H](O)C[C@@H]1CC[C@H]1[C@@H]3CC[C@H](C=O)[C@@]3(C)CC(=O)[C@@H]12` [Compound 5b, (3α,5α,17β)-3-Hydroxy-11-oxoandrostane-17-carboxaldehyde]: in the assay on tadpole [3], the “Tadpole LSR EC50” value is “None”.

Regarding “(3α,5α)-3-Hydroxy-11-oxopregnan-21-carbonitrile [Compound 5c]”, the “oocyte electrophysiology, ratio of currents in presence/absence of compound” value in assay [1] (0.1 µM compound) was determined as 0.91 ± 0.03; in assay [1] (1 µM compound), 1.13 ± 0.08; in assay [1] (10 µM compound), 4.67 ± 0.14. For the same compound, the EC50 in the assay with tadpole [2] was determined as 3.58 ± 1.59 µM. Besides, the “Tadpole LSR EC50” value with tadpole [3] is given as “None”.

`C/C(C#N)=C1\CC[C@H]2[C@@H]3CC[C@H]4C[C@H](O)CC[C@]4(C)[C@H]3C(=O)C[C@]12C` [Compound 6c, [3α,5α,17(20)Z]-3-Hydroxy-11-oxopregn-17(20)-ene-20-carbonitrile]: the EC50 in the assay on tadpole [3] (read-out: Tadpole LSR EC50) was < 10 µM.

The values are drawn from publication PMC3794474 (Journal of medicinal chemistry, 2011).
